The target of test [1] is Proto-oncogene tyrosine-protein kinase Src (Homo sapiens) (UniProt P12931). Description: Inhibition of SRC (unknown origin) at 1 uM in presence of 100 uM ATP.
The nature of test [2]: Inhibition of PKAalpha (unknown origin) after 1 hr by Z'-LYTE kinase assay in presence of 4 uM ATP. Also noted: species or system Homo sapiens. The method in brief: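 Z′-LYTE FRET assay measuring phosphorylation of a peptide substrate by recombinant kinase, independent of mechanism. IC50 is the average of three independent experiments, with 95% confidence intervals.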
Test [3] deals with MAP kinase-interacting serine/threonine-protein kinase 1 (Homo sapiens) (UniProt Q9BUB5). Description: Inhibition of MKNK1 (unknown origin) at 1 uM in presence of 100 uM ATP.
Test [4] has as its target Vascular endothelial growth factor receptor 1 (Homo sapiens) (UniProt P17948). Description: Inhibition of FLT1 (unknown origin) at 1 uM in presence of 100 uM ATP.
In test [5] the target is Serine/threonine-protein kinase Chk2 (Homo sapiens) (UniProt O96017). Description: Inhibition of CHK2 (unknown origin) at 1 uM in presence of 100 uM ATP.
Test [6] has as its target Serine/threonine-protein kinase Chk1 (Homo sapiens) (UniProt O14757). Description: Inhibition of CHK1 (unknown origin) at 1 uM in presence of 100 uM ATP.
Test [7] deals with Protein kinase C theta type (Homo sapiens) (UniProt Q04759). Description: Inhibition of PKCtheta (unknown origin) at 1 uM in presence of 100 uM ATP.
Test [8] deals with T1, RAC-alpha serine/threonine-protein kinase (Homo sapiens, UniProt P31749). Description: Inhibition of AKT1 (unknown origin) at 1 uM in presence of 100 uM ATP.
Test [9] concerns the target MAP kinase-activated protein kinase 2 (Homo sapiens) (UniProt P49137). Description: Inhibition of MAPKAPK2 (unknown origin) at 1 uM in presence of 100 uM ATP.
The target of test [10] is Serine/threonine-protein kinase MARK1 (Homo sapiens) (UniProt Q9P0L2). Description: Inhibition of MARK1 (unknown origin) at 1 uM in presence of 100 uM ATP.
Test [11] can be described thus: Selectivity index, ratio of IC50 for human HCT116 cells to IC50 for recombinant AKT (unknown origin). More on the design: species or system HCT-116.
In test [12] the target is Calcium/calmodulin-dependent protein kinase type 1D (Homo sapiens) (UniProt Q8IU85). Description: Inhibition of CAMK1D (unknown origin) at 1 uM in presence of 100 uM ATP.
In test [13] the target is Receptor tyrosine-protein kinase erbB-4 (Homo sapiens) (UniProt Q15303). Description: Inhibition of ERBB4 (unknown origin) at 1 uM in presence of 100 uM ATP.
Test [14] has as its target Tyrosine-protein kinase ABL1 (Homo sapiens) (UniProt P00519). Description: Inhibition of ABL1 (unknown origin) at 1 uM in presence of 100 uM ATP.
For test [15], the target named is Ribosomal protein S6 kinase beta-1 (Homo sapiens) (UniProt P23443). Description: Inhibition of p70S6K (unknown origin) at 1 uM in presence of 100 uM ATP.
The target of test [16] is Calcium/calmodulin-dependent protein kinase type IV (Homo sapiens) (UniProt Q16566). Description: Inhibition of CAMK-4 (unknown origin) at 1 uM in presence of 100 uM ATP.
Test [17] addresses T1, RAC-alpha serine/threonine-protein kinase. Description: Inhibition of AKT1 (unknown origin) after 1 hr by Z'-LYTE kinase assay in presence of 75 uM ATP.
Test [18] concerns the target cAMP-dependent protein kinase catalytic subunit PRKX (Homo sapiens) (UniProt P51817). Description: Inhibition of PRKX (unknown origin) at 1 uM in presence of 100 uM ATP.

pIC50: −log10 of the molar value.

The values that follow come from ChEMBL document CHEMBL3297689, “Phenylalanine-Based Inactivator of AKT Kinase: Design, Synthesis, and Biological Evaluation” (ACS Med Chem Lett, 2014).

T1 sequence (P31749 whole entry): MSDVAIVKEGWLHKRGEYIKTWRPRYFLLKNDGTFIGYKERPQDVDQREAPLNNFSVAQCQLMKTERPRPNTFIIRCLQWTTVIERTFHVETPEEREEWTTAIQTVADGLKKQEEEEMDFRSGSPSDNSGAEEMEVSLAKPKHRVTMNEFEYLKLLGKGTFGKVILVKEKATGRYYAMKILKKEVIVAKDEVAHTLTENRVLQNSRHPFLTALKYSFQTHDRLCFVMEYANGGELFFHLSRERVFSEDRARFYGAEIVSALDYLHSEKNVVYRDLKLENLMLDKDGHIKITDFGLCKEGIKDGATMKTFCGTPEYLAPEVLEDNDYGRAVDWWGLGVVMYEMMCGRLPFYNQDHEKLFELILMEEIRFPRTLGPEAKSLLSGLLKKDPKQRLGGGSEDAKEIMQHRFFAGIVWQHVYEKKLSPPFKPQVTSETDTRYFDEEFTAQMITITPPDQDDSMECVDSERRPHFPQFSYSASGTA
Chain of Receptor tyrosine-protein kinase erbB-4 (Homo sapiens) (Q15303 whole entry): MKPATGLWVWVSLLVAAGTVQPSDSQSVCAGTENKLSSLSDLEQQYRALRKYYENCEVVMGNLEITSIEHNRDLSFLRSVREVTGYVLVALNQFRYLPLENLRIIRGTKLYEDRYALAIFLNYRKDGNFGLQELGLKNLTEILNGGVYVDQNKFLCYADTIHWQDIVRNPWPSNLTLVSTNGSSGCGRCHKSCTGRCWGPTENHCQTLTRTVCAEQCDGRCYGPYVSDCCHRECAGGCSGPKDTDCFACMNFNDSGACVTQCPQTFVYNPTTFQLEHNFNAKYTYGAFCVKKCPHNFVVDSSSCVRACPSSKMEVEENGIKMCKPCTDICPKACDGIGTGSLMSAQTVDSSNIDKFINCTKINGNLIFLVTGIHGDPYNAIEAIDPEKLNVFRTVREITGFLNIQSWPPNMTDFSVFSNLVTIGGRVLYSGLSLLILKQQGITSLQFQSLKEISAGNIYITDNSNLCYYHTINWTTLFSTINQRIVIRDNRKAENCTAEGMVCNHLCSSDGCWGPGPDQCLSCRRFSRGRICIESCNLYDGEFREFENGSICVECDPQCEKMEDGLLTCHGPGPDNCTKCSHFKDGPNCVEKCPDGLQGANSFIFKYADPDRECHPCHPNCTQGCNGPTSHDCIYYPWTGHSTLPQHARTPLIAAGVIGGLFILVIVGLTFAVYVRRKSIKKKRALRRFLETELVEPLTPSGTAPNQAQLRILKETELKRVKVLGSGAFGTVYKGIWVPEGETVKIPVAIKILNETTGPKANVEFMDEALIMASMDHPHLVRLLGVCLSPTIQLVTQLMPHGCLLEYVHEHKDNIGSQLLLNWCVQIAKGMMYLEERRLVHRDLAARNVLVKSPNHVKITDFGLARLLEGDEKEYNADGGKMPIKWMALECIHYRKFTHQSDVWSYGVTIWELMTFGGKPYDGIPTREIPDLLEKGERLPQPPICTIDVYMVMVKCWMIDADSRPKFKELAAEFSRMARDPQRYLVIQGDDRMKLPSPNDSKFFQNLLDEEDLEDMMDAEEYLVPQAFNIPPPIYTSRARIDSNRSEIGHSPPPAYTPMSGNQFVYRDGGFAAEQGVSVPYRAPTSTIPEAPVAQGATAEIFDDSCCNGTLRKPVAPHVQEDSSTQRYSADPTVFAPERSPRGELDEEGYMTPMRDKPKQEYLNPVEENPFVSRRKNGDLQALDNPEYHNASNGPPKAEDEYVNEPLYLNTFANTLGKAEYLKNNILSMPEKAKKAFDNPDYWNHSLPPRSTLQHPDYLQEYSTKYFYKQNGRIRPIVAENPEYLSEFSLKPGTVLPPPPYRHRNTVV
Chain of Protein kinase C theta type (Homo sapiens) (Q04759 whole entry, looked up): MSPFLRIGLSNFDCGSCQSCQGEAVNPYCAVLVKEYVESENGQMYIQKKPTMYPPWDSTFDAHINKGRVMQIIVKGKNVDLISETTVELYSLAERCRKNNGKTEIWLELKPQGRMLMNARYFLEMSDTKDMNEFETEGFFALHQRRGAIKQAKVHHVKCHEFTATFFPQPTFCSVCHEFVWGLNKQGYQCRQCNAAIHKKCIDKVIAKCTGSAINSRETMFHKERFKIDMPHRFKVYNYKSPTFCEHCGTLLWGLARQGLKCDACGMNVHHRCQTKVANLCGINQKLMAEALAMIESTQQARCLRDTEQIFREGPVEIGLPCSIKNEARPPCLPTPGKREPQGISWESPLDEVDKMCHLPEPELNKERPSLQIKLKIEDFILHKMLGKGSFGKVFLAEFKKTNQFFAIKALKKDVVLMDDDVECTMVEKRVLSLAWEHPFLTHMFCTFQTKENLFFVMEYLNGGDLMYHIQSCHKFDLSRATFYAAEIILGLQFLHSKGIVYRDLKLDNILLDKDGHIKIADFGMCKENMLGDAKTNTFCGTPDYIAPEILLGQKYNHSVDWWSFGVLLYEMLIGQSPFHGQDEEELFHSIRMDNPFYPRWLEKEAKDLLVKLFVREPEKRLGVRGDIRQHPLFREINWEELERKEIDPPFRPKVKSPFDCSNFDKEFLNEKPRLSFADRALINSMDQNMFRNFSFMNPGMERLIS
Chain of Serine/threonine-protein kinase Chk1 (Homo sapiens) (O14757 whole entry): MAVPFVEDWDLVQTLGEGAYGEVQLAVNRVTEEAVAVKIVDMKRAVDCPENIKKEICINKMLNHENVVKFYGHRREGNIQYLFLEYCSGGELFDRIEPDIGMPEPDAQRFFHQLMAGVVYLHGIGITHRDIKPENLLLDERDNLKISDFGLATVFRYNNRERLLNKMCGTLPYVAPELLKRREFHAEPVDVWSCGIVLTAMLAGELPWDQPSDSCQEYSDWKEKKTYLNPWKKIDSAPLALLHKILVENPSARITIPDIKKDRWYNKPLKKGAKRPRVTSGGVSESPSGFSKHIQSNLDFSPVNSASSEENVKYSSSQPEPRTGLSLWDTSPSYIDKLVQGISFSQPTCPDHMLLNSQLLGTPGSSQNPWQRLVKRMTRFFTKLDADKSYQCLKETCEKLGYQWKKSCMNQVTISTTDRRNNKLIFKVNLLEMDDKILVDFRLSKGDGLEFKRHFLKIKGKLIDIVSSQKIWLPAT
Chain of Vascular endothelial growth factor receptor 1 (Homo sapiens) (P17948 whole entry): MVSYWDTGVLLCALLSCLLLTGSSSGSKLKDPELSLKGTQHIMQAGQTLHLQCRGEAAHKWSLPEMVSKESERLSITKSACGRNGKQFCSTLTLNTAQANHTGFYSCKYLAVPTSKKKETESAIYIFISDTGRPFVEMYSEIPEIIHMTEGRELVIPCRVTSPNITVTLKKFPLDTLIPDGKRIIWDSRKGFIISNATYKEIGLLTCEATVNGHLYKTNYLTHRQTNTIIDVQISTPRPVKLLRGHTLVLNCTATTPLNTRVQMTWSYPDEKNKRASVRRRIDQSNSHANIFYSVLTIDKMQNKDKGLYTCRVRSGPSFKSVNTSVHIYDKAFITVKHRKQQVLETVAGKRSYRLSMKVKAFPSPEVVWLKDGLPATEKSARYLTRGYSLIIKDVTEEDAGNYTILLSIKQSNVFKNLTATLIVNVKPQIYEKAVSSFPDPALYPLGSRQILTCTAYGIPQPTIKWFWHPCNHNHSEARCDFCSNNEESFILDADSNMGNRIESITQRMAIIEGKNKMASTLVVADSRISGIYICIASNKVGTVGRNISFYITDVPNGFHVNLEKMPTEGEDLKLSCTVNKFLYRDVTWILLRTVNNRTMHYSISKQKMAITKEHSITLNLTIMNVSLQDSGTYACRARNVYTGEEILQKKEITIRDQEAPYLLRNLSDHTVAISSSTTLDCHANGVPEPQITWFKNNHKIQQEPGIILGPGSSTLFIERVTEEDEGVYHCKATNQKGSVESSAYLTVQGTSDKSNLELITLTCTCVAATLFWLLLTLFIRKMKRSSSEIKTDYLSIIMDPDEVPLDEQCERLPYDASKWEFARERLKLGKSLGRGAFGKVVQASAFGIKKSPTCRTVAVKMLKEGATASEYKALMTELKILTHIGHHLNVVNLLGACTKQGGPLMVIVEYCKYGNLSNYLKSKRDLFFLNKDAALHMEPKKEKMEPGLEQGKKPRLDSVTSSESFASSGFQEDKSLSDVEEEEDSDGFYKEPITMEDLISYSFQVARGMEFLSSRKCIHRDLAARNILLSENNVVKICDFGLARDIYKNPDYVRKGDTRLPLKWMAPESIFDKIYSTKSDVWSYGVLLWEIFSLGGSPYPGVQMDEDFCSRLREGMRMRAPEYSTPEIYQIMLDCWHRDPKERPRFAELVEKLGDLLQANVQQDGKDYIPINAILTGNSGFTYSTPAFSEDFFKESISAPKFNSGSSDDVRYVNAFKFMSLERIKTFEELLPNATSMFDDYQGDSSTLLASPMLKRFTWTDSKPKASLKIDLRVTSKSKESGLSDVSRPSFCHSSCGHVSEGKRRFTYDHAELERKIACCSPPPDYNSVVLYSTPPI
Chain of Ribosomal protein S6 kinase beta-1 (Homo sapiens) (P23443 whole entry, looked up): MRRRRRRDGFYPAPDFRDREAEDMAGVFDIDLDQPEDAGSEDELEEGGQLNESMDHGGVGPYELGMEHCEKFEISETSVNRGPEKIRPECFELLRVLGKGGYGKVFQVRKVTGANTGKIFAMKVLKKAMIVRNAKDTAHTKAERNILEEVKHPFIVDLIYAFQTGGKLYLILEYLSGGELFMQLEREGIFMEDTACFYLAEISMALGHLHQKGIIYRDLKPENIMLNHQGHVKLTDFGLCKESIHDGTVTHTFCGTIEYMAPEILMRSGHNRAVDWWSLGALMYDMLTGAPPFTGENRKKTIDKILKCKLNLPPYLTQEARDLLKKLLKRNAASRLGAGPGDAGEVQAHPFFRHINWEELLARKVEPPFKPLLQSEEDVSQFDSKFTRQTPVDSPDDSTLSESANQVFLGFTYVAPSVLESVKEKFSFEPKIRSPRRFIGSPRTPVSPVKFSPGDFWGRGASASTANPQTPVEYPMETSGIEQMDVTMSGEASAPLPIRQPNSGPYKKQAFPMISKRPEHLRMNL

Regarding `C=CC(=O)[C@H](Cc1ccccc1)NC(=O)OC(C)(C)C`, the inhibition (in general, the relative decrease from the control value, in per cent) in [1] was -4%; in [3], 2%; in test [4] it was 2%; in test [5], 46%; in [6], 5%; in [7], 3%. Moreover, the inhibition is 50% in test [8]; -7% in test [9]; 4% in test [10]; 36% in [12]; 9% in test [13]; 13% in [14]. For the same molecule, the values for the inhibition in test [15], in test [16] and in test [18] were 14%, 50% and -1%, respectively. For the same molecule, the results for the pIC50 in test [2] and in test [17] were 4.28 and 6.24, respectively. The “Ratio IC50” value in [11] is on record as 37.
